# Data taken from ChEMBL document CHEMBL1130347, “Lanthionine-somatostatin analogs: synthesis, characterization, biological activity, and enzymatic stability studies” (J Med Chem, 1997).
# Bridge positions count the residues as written; N and C are the ends. Square brackets hold non-standard residues; d marks the D form. Peptide text beside a SMILES is read from it. * marks the point of attachment. Threoninol(2S,3R) = C[C@@H](O)[C@H](CO)N*
# Experiments:
# Rattus norvegicus = species: Rattus norvegicus; assay: Tested for inhibition of growth hormone (GH)release from primary cultures of male rat anterior pituitary cells; type: functional, cell-based; conditions: Pituitary gland cell
# [1] = target: Somatostatin receptor type 3 (Mus musculus, UniProt P30935); assay: Tested for inhibition of radioligand binding to cloned somatostatin receptor mSSTR3
# [2] = target: Somatostatin receptor type 4 (Homo sapiens, UniProt P31391); assay: Tested for inhibition of radioligand binding to cloned somatostatin receptor hSSTR4
# [3] = target: Somatostatin receptor type 2 (Mus musculus, UniProt P30875); assay: Tested for inhibition of radioligand binding to cloned somatostatin receptor mSSTR2b
# [4] = target: T1, Somatostatin receptor type 5 (Rattus norvegicus, UniProt P30938); assay: Tested for inhibition of radioligand binding to cloned somatostatin receptor rSSTR5
# T1 sequence (P30938 whole entry): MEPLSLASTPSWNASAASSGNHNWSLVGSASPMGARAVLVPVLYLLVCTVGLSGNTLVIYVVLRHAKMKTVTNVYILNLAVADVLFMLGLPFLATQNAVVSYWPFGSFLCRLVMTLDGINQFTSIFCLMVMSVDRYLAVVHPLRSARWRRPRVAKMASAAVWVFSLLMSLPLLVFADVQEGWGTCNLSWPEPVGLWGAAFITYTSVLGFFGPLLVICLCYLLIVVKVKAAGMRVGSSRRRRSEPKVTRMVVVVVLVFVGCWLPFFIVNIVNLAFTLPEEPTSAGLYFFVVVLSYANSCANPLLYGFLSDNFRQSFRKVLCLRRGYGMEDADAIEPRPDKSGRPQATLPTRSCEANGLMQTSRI
# [5] = target: Somatostatin receptor type 5 (Homo sapiens, UniProt P35346); assay: Tested for inhibition of radioligand binding to cloned somatostatin receptor hSSTR5
# [6] = half-life of compound; type: ADME
# How it was run: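 Aliquots taken at 5, 15, 30, 45, 60 and 90 min were quenched in ice-cold 1 M acetic acid and centrifuged. Remaining peptide was measured by microbore RP-HPLC at 216 nm against homogenate calibration. A pseudo-first-order exponential fit gave k, and half-life = 0.693/k.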
# Sequence of Somatostatin receptor type 3 (P30935 whole entry): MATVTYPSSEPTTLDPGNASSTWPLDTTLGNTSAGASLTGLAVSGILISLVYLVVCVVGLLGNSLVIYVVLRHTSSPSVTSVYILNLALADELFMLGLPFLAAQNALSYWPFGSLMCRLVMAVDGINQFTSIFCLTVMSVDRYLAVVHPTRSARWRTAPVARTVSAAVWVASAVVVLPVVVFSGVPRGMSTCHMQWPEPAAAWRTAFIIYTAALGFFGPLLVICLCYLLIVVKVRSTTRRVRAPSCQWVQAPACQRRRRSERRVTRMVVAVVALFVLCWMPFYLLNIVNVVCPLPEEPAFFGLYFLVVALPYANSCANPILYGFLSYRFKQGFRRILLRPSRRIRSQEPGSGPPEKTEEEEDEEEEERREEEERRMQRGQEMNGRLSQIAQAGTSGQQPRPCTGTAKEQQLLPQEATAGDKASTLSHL
# Sequence of Somatostatin receptor type 4 (P31391 whole entry): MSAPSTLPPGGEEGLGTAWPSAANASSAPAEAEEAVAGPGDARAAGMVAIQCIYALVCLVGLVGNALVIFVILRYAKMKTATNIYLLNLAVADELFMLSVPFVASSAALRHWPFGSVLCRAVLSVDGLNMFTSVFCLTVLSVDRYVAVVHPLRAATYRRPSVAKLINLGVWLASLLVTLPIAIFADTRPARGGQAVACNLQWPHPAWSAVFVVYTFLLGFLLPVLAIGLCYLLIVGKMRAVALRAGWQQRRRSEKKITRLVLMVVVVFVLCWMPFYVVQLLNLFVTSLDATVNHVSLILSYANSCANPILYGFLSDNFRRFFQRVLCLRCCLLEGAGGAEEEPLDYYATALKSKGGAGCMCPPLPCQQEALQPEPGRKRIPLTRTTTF
# Sequence of Somatostatin receptor type 2 (P30875 whole entry): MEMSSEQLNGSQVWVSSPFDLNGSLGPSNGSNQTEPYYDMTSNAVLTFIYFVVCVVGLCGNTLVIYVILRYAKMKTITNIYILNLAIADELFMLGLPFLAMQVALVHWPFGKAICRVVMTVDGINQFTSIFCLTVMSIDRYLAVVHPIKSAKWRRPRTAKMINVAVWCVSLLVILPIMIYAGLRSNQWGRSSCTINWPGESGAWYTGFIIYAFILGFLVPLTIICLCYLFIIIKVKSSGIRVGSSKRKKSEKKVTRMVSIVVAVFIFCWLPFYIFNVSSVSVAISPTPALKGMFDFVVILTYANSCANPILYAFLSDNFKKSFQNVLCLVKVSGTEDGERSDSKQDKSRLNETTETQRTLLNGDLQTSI
# Sequence of Somatostatin receptor type 5 (Homo sapiens, UniProt P35346) (P35346 whole entry): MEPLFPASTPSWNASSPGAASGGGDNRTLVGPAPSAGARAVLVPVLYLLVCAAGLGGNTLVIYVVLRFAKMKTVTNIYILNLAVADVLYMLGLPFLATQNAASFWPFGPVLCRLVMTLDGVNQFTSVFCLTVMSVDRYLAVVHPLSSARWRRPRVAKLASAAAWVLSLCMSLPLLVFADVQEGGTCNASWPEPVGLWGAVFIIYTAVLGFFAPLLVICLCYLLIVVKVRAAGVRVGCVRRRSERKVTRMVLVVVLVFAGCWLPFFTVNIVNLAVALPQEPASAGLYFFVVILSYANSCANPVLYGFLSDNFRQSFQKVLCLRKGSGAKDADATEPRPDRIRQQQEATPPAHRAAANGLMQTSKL
IC50 [1],IC50 [2],IC50 [3],SMILES,IC50 (Rattus norvegicus),other results
,,13.6 nM,C[C@@H](O)[C@@H]1NC(=O)[C@H](CCCCN)NC(=O)[C@@H](Cc2c[nH]c3ccccc23)NC(=O)[C@H](Cc2ccccc2)NC(=O)[C@@H](NC(=O)[C@H](N)Cc2ccccc2)CSSC[C@@H](C(=O)O)NC1=O,,
> 1000 nM,> 1000 nM,,C[C@@H](O)[C@H]1NC(=O)[C@H](CCCCN)NC(=O)[C@@H](Cc2c[nH]c3ccccc23)NC(=O)[C@H](Cc2ccccc2)NC(=O)[C@@H](NC(=O)[C@@H](N)Cc2ccccc2)CSSC[C@H](C(=O)O)NC1=O,,
> 1000 nM,> 1000 nM,16.6 nM,C[C@@H](O)[C@H](NC(=O)[C@@H]1CSC[C@H](NC(=O)[C@H](N)Cc2ccccc2)C(=O)N[C@@H](Cc2ccccc2)C(=O)N[C@H](Cc2c[nH]c3ccccc23)C(=O)N[C@@H](CCCCN)C(=O)N[C@@H]([C@@H](C)O)C(=O)N1)C(N)=O [listing 2 of 2 here],,
> 1000 nM,> 1000 nM,> 1000 nM,C[C@@H](O)[C@@H]1NC(=O)[C@H](CCCCN)NC(=O)[C@@H](Cc2c[nH]c3ccccc23)NC(=O)[C@H](Cc2ccccc2)NC(=O)[C@@H](NC(=O)[C@H](N)Cc2ccccc2)CSC[C@@H](C(=O)O)NC1=O,> 1000 nM,

# Further lines, the compound ahead of its results:
SMILES,IC50 [1],IC50 [2],IC50 [3],IC50 (Rattus norvegicus),other results
C[C@@H](O)[C@@H]1NC(=O)[C@H](CCCCN)NC(=O)[C@@H](Cc2c[nH]c3ccccc23)NC(=O)[C@H](Cc2ccccc2)NC(=O)[C@@H](N)CSC[C@@H](C(=O)O)NC1=O [listing 1 of 2 here],,,,> 1000 nM,
C[C@@H](O)[C@@H]1NC(=O)[C@H](CCCCN)NC(=O)[C@@H](Cc2c[nH]c3ccccc23)NC(=O)[C@H](Cc2ccccc2)NC(=O)[C@@H](N)CSC[C@@H](C(=O)O)NC1=O [listing 2 of 2 here],> 1000 nM,> 1000 nM,> 1000 nM,,
C[C@@H](O)[C@H]1NC(=O)[C@H](CCCCN)NC(=O)[C@@H](Cc2c[nH]c3ccccc23)NC(=O)[C@H](Cc2ccccc2)NC(=O)[C@@H](N)CSC[C@H](C(=O)O)NC1=O,,,,,IC50 [4]: 500 nM
C[C@@H](O)[C@H](NC(=O)[C@@H]1CSC[C@H](NC(=O)[C@H](N)Cc2ccccc2)C(=O)N[C@@H](Cc2ccccc2)C(=O)N[C@H](Cc2c[nH]c3ccccc23)C(=O)N[C@@H](CCCCN)C(=O)N[C@@H]([C@@H](C)O)C(=O)N1)C(N)=O [listing 1 of 2 here],,,,,IC50 [5]: 4.92 nM
C[C@@H](O)[C@H](NC(=O)[C@@H]1CSC[C@@H](NC(=O)[C@H](N)Cc2ccccc2)C(=O)N[C@H](Cc2ccccc2)C(=O)N[C@@H](Cc2c[nH]c3ccccc23)C(=O)N[C@H](CCCCN)C(=O)N[C@@H]([C@@H](C)O)C(=O)N1)C(N)=O,,,,70 nM,
"C[C@@H](O)[C@H](CO)NC(=O)[C@@H]1CSSC[C@H](NC(=O)[C@H](N)Cc2ccccc2)C(=O)N[C@@H](Cc2ccccc2)C(=O)N[C@H](Cc2c[nH]c3ccccc23)C(=O)N[C@@H](CCCCN)C(=O)N[C@@H]([C@@H](C)O)C(=O)N1 (H-[dF]CF[dW]KTC-{Threoninol(2S,3R)}; disulfide 2-7)",3 nM,,0.28 nM,0.52 nM,IC50 [4]: 1.04 nM; half-life [6]: 12.5 h
C[C@H](N)C(=O)NCC(=O)N[C@H]1CSSC[C@@H](C(=O)O)NC(=O)[C@H](CO)NC(=O)[C@H]([C@@H](C)O)NC(=O)[C@H](Cc2ccccc2)NC(=O)[C@H]([C@@H](C)O)NC(=O)[C@H](CCCCN)NC(=O)[C@H](Cc2c[nH]c3ccccc23)NC(=O)[C@H](Cc2ccccc2)NC(=O)[C@H](Cc2ccccc2)NC(=O)[C@H](CC(N)=O)NC(=O)[C@H](CCCCN)NC1=O [SOMATOSTATIN],,,,0.52 nM,
